In ChEMBL document CHEMBL1138289, “Synthesis and biological evaluation of fluorescent leishmanicidal analogues of hexadecylphosphocholine (miltefosine) as probes of antiparasite mechanisms” (J Med Chem, 2007) one finds LC50, Intracellular concentration and Drug uptake data, which are given here for five compounds.

Where only a bound is given, the exact number is not on record here.

In data set [1] the test system is Leishmania pifanoi. Nature of the data set: Antileishmanial activity against miltefosine-sensitive Leishmania pifanoi MHOM/VE/60/Ltrod amastigotes by MTT assay. It counts as functional. To be noted: read-out: LD50 (the source's name). The method in brief:
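Axenic amastigotes from late exponential phase, washed twice, seeded at 2 × 10^6 parasites mL-1 in growth medium with compound for 120 h at 32 °C. Then washed in Hanks+Glc, given 0.5 mg mL-1 MTT for 2 h at 32 °C, SDS 10% overnight at 37 °C, absorbance 595 nm. Triplicates, repeated at least twice; LD50 (50% proliferation inhibition) with SE.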
Background: Tetrazolium assays rely on reduction of a dye to a coloured formazan, in cell work by metabolically active cells.

The test system of data set [2] is Leishmania donovani. Description: Antileishmanial activity against miltefosine-resistant Leishmania donovani MHOM/ET/67/L82R40 promastigotes by MTT assay. The class given is functional. To be noted: read-out: LD50 (the source's name). The method in brief: (§1)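 Promastigotes from late exponential phase, washed twice, seeded at 2 × 10^6 parasites mL-1 in RPMI with 10% heat-inactivated FCS and 2 mM glutamine, exposed to compound 72 h at 26 °C. Washed in Hanks+Glc, MTT 0.5 mg mL-1 for 2 h at 26 °C, formazan dissolved in 10% SDS overnight at 37 °C, A595. Triplicates, two or more experiments; LD50 with SE.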

Data set [3] has as its system Leishmania donovani. Description: Antileishmanial activity against miltefosine-sensitive Leishmania donovani MHOM/ET/67/L82 promastigotes by MTT assay. The class given is functional. To be noted: read-out: LD50 (the source's name). The method in brief: as §1
Data set [4] relates to Leishmania donovani. Nature of the data set: Intracellular drug concentration in miltefosine-sensitive Leishmania donovani promastigotes at 7.5 uM after 2 hrs. To be noted: in vivo.
Data set [5] concerns Leishmania donovani. Nature of the data set: Drug level per mg of protein in miltefosine-sensitive Leishmania donovani promastigotes at 15 uM after 2 hrs. The class given is ADME, organism-based. To be noted: in vivo. The method in brief: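 Late-exponential L. donovani promastigotes (MHOM/ET/67/L82) washed twice in Hanks+Glc, resuspended at 1.5 × 10^7 parasites mL-1 in the same medium with the analogue, incubated 2 h at 26 °C to reach steady intracellular accumulation. Analogue extracted and quantified by HPLC against calibration plots; expressed per mg protein.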

As for `C[N+](C)(C)CCOP(=O)([O-])OCCCCC/C=C/C=C/C=C/C=C/c1ccccc1`, the LC50 was 26 µM in data set [1], over 60 µM in data set [2] and 28.6 µM in data set [3].
`C[N+](C)(C)CCOP(=O)([O-])OCCCCCC#C/C=C/C=C/C=C/c1ccccc1`: the LC50 is 26.5 µM in data set [1], over 60 µM in data set [2] and 29.6 µM in data set [3]. Also, the Intracellular concentration in data set [4] worked out at 0.7 mM. The Drug uptake in data set [5] is 7.6 nmol/mg.
With `OCCCCCC#C/C=C/C=C/C=C/c1ccccc1`, the LC50 in data set [1], in data set [2] and in data set [3] was over 150 µM in each case.
`COC(COCCCCCCC/C=C/C=C/C=C/C=C/c1ccccc1)COP(=O)([O-])OCC[N+](C)(C)C` (racemic): the LC50 in data set [1] was 22.5 µM; in data set [2], over 60 µM; in data set [3], 9 µM.
On to `CCCCCCCCCCCCCCCCOP(=O)([O-])OCC[N+](C)(C)C` [MILTEFOSINE], for which the LC50 in data set [1] was 26.3 µM; in data set [2], over 60 µM; in data set [3], 12.5 µM.
